The test system of data set [1] is Rattus norvegicus. Briefly: (§1) AUC (0 to t) in Sprague-Dawley rat at 3 mg/kg, po. Format: ADME, organism-based, Plasma. Set-up: dose 3 mg/kg, route oral. The note with it: in vivo. The gist of the method:
(§2)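 Single oral dose of 3.0 mg/kg given to Sprague-Dawley rats, n = 6. Plasma concentration–time profiles gave apparent total plasma clearance (CL_z/F), half-life, AUC0–t and peak plasma concentration (Cmax).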

The subject of data set [2] is Cynomolgus monkey. Briefly: animal or person. As to conditions: Macaca fascicularis, po, 5 h, read-out: Inhibition.
The test system of data set [3] is Cynomolgus monkey. The data set can be described thus: animal or person. As to conditions: Macaca fascicularis, po, 12 h, read-out: Inhibition.
Data set [4] is described as follows: Cmax in Sprague-Dawley rat at 3 mg/kg, po. Type of data set: ADME, organism-based. The arrangement: dose 3 mg/kg, route oral. As to conditions: in vivo. Summed up:
as §2

Data set [5] in a line: Half life in Sprague-Dawley rat at 3 mg/kg, po. Format: ADME, organism-based. The arrangement: dose 3 mg/kg, route oral. As to conditions: in vivo. Summed up:
as §2

In data set [6] the test system is Rattus norvegicus. Briefly: (§3) Apparent total oral clearance in Sprague-Dawley rat at 3 mg/kg, po. Type of data set: ADME, organism-based. Set-up: dose 3 mg/kg, route oral. The note with it: in vivo. The gist of the method:
as §2

For the next data set, the target named is Dipeptidyl peptidase 4 (Homo sapiens, UniProt P27487).
Sequence of Dipeptidyl peptidase 4 (P27487 whole entry): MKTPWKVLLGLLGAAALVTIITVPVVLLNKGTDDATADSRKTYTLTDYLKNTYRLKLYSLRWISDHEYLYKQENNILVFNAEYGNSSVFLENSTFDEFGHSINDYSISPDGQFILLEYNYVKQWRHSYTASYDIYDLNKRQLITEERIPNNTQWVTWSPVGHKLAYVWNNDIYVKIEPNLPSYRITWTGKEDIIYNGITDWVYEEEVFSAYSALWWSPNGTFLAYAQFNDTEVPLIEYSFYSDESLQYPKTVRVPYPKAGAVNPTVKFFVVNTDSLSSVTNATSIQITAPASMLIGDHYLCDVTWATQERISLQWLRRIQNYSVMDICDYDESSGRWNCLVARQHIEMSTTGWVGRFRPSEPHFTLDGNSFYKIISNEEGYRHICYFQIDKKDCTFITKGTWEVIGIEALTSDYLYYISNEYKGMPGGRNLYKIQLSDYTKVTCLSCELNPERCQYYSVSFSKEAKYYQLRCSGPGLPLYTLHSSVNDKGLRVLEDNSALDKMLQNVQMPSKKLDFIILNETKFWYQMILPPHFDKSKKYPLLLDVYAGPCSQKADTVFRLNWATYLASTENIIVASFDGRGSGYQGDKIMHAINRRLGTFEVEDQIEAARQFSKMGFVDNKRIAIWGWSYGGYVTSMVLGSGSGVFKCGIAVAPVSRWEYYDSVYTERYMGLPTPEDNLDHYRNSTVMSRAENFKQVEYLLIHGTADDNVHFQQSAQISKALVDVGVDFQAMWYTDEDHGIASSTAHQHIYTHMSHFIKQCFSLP
Data set [7] concerns Mus musculus. Briefly: Antidiabetic activity in ICR mouse assessed as reduction in glucose AUC (0 to 120) at 3 mg/kg, po pretreated 30 mins before glucose challenge measured after 120 mins by oral glucose tolerance test relative to control. Type of data set: functional, organism-based. The arrangement: dose 3 mg/kg. Summed up:
(§4)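 Lean ICR mice were dosed orally at 1, 3 or 10 mg/kg 0.5 h before an oral glucose challenge. Blood glucose was followed over 0–120 min, and glucose AUC0–120 min was expressed as percent change versus vehicle control. Data are mean ± SEM, n = 5 per group; P versus control.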

Data set [8] has as its system Mus musculus. The data set can be described thus: Antidiabetic activity in ICR mouse assessed as reduction in glucose AUC (0 to 120) at 10 mg/kg, po pretreated 30 mins before glucose challenge measured after 120 mins by oral glucose tolerance test relative to control. Format: functional, organism-based. The arrangement: dose 10 mg/kg. The gist of the method:
as §4

Data set [9] relates to Mus musculus. Briefly: Antidiabetic activity in ICR mouse assessed as reduction in glucose AUC (0 to 120) at 1 mg/kg, po pretreated 30 mins before glucose challenge measured after 120 mins by oral glucose tolerance test relative to control. The arrangement: dose 1 mg/kg. Type of data set: functional, organism-based. Summed up:
as §4

A short description of data set [10]: as §1. Type of data set: ADME, organism-based, Plasma. The arrangement: dose 3 mg/kg, route oral. The note with it: Sprague-Dawley, plasma. The gist of the method: as §2
Data set [11] in a line: as §3. Format: ADME, organism-based. Set-up: dose 3 mg/kg, route oral. The note with it: Sprague-Dawley, in vivo. The gist of the method:
as §2

In data set [12] the test system is Cynomolgus monkey. The data set can be described thus: animal or person. The note with it: Macaca fascicularis, po, 9 h, read-out: Inhibition.

Some results are limits rather than exact numbers.

The term Cmax denotes the highest concentration seen after dosing. A word on the half-life: it is the time in which the quantity being followed falls by half. In general, IC50 refers to the concentration that inhibits the measured activity by half. The AUC(0-t) is the area under the concentration-time curve up to a stated or last time point. Usually CL/F stands for clearance divided by bioavailability, as obtained after extravascular dosing.

On to `CN(C)C(=O)N1C[C@@H]2C[C@](C)(NCC(=O)N3CCC[C@H]3C#N)C[C@@H]2C1`, for which the AUC with Rattus norvegicus [1] is 266.3 ng·h/mL. The inhibition in vivo at 20 mg/kg with Cynomolgus monkey [2] is > 75%; with Cynomolgus monkey [3], 38%. The highest level in data set [4] (Cmax) was 165 ng/mL. The same compound gave a half-life in [5] of 195 min. Besides, the CL in the data set with Rattus norvegicus [6] is 847.8 mL/min/kg.
For the compound `N#C[C@@H]1CCCN1C(=O)CN[C@@H]1C[C@@H]2CN(C(=O)N3CCCCC3)C[C@@H]2C1`, half-maximal inhibition at Dipeptidyl peptidase 4 (IC50) was put at 0.069 µM.
Still for that read-out and setting: the figure for `CC(C)NC(=O)N1C[C@H]2C[C@@H](NCC(=O)N3CCC[C@H]3C#N)C[C@H]2C1` is 0.12 µM.
As for `N#C[C@@H]1CCCN1C(=O)CNC12CC3CC(CC(O)(C3)C1)C2`, the AUC with Mus musculus [7] is 41.7%; with Mus musculus [8], 51.4%; in the data set on Mus musculus [9], 35.8%.
As for `CN(C)C(=O)N1C[C@H]2C[C@@H](NCC(=O)N3CCC[C@H]3C#N)C[C@H]2C1`, the AUC with Mus musculus [7] was determined as 42%; in the data set on Mus musculus [8], 45%; with Mus musculus [9] it was 39.7%. Also, the AUC(0-t) in data set [10] came out at 68.7 ng·h/mL. Besides, the inhibition in vivo at 20 mg/kg in the data set with Cynomolgus monkey [2] was > 75%. This compound gave a Cmax in [4] of 39.4 ng/mL. This compound also showed a half-life in data set [5] of 56.4 min. For the same compound, in [11], the CL/F is 190 mL/min/kg.
In the case of `COC(=O)N1C[C@H]2C[C@@H](NCC(=O)N3CCC[C@H]3C#N)C[C@H]2C1`, half-maximal inhibition against Dipeptidyl peptidase 4 (IC50) was put at 0.024 µM.
Still for that read-out and setting: as for `N#C[C@@H]1CCCN1C(=O)CN[C@@H]1C[C@@H]2CN(C(=O)N3CCCC3)C[C@@H]2C1`, the figure is 0.039 µM; as for `N#C[C@@H]1CCCN1C(=O)CN[C@@H]1C[C@@H]2CN(C(=O)CO)C[C@@H]2C1`, 0.014 µM.
With `CN(C)C(=O)N1C[C@@H]2C[C@@](C)(NCC(=O)N3CCC[C@H]3C#N)C[C@@H]2C1`, in data set [10], the AUC(0-t) was determined as 120 ng·h/mL. Moreover, the inhibition in vivo at 20 mg/kg is > 75% with Cynomolgus monkey [12] and 51% in the data set on Cynomolgus monkey [3]. The same compound yielded a Cmax in data set [4] of 146 ng/mL. In addition, the half-life in data set [5] was 54 min. For the same compound, the CL/F in [11] was 564 mL/min/kg.
`N#C[C@@H]1CCCN1C(=O)CN[C@@H]1C[C@@H]2CN(C(=O)N3CCOCC3)C[C@@H]2C1` displayed an IC50 on Dipeptidyl peptidase 4 of 0.05 µM.

For the origin of these results see ChEMBL document CHEMBL1158614, “Synthesis and biological evaluation of azobicyclo[3.3.0] octane derivatives as dipeptidyl peptidase 4 inhibitors for the treatment of type 2 diabetes” (Bioorg Med Chem Lett, 2010).
